Source: PubChem BioAssay
Sampled rows, rich in hits. Any-hit rate of the full collection: about 4%.
Pf gamet viab – inhibitors of late stage P. falciparum gametocyte viability; AID 743093; 0.065% of 150,000 active; P. falciparum stage V gametocytes, ATP luminescence, 24 h; inhibition, % at 10.9 µM;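 active = inhibition above the mean plus 3 SD of compounds within the control limits, set per campaign, cut at about 38% in these data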;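 also: 0% = DMSO wells and 100% = medium only without gametocytes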
MT stabilize HCS – microtubule stabilizers in HeLa cells; % tubulin-high responders, % at 10 µM; HeLa tubulin immunostaining HCS, 24 h; share of cells brighter than vehicle mean+2SD; 0.83% of 200,000 active;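 active = plate Z-score above 3 for both tubulin-high and condensed-nucleus cell shares, with cell loss under 80%, at 10 µM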;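 also: anti alpha tubulin signal scored within the nucleus-defined area of each cell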
Cl transport mod – KCC2 (human) Cl- transport modulation. B-score of Tl+ flux slope (higher = more flux/activation; lower = inhibition) at 10 µM. KCC2 cells, thallium flux FluoZin-2 fluorescence. AID 1456. 2.2% of 190,000 active. Q9H2X9;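 active = thallium flux slope and its plate-corrected score both differing from the plate sample mean at a set confidence after two filtering rounds, in either direction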;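 also: slope of fluorescence scaled to starting intensity during 10 to 20 s after thallium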
Target sequence (Q9H2X9 whole entry, looked up): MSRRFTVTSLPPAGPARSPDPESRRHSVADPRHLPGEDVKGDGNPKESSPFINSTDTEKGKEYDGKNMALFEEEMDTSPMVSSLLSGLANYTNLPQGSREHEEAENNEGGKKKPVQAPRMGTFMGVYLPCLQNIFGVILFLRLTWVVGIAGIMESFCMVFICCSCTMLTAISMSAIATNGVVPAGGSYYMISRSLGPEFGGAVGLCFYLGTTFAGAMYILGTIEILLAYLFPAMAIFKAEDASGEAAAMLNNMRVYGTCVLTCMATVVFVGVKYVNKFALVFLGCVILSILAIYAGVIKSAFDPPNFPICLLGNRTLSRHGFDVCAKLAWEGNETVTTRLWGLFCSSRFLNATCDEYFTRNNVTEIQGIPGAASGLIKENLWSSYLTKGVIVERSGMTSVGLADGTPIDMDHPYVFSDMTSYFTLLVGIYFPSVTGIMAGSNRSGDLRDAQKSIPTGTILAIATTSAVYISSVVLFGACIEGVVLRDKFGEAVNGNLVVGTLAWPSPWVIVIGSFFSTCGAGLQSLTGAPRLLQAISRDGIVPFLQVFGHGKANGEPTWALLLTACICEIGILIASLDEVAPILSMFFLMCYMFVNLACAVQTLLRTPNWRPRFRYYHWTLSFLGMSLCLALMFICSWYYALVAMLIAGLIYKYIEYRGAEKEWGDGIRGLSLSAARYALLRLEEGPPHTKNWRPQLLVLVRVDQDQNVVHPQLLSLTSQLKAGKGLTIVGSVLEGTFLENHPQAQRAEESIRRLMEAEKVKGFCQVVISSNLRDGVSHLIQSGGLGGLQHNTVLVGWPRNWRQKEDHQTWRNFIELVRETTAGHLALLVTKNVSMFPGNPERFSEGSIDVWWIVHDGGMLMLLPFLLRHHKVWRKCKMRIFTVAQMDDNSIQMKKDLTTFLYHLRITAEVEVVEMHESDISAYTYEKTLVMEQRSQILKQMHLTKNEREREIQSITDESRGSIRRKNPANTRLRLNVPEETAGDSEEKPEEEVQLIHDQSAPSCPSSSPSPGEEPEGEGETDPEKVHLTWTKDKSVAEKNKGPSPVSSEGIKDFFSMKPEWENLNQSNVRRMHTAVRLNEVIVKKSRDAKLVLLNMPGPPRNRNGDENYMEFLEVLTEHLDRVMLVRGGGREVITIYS
WT yeast gro inh – growth inhibition of WT yeast, mitochondrial fusion screen; mitochondrial fusion phenotypic screen, WT strain; inhibition, % at 10 µM; 2.1% of 190,000 active; in the data active = inhibition above about 58%; tested in S. cerevisiae
bCat nuc transl – alters nuclear translocation of beta-catenin in HeLa cells | immunofluorescence imaging | nuclear translocation activity, % at 5 µM | 0.3% of 190,000 active;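 active = nuclear translocation activity above 50% at 5 µM, with a well cell count of 50 or more; inconclusive = wells under 50 cells across six images, flagged as toxic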;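 also: per-cell ratio of nuclear to cytoplasmic median beta-catenin stain intensity; plate controls were DMSO negative control for no effect and GSK-3 inhibitor IX positive control for full effect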
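test system = HeLa cells, endogenous beta-catenin | dosing = single 5 µM dose plus 0.02–20 µM confirmation series | times = compound treatment 24 h, 37°C, 5% CO2 | technique = beta-catenin immunofluorescence imaging with DAPI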
KCC2 secondary – confirmation of human KCC2 transport modulators | normalised thallium flux (F/F0 slope) at 10 µM | shares compounds with Cl transport mod | 15% of 3,700 active | HEK293-KCC2, thallium flux, FluoZin2 fluorescence; stronger effect = higher value;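 active = thallium flux slope above the same plate's solvent-only control mean plus 3 SD; inconclusive = the two replicate wells disagree; inactive = no significant difference from solvent-only control wells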
KCC2 bumet counter – thallium flux despite bumetanide block in KCC2 cells, secondary assay 3; 49% of 3,700 active; normalized thallium flux at 10 µM; HEK293-KCC2 + bumetanide/ouabain, thallium flux FluoZin2; stronger effect = higher value; shares compounds with Cl transport mod;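 active = thallium entry rate above the same plate's blocked-transporter control wells by more than 3 SD; inconclusive = the two repeat wells disagree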;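 also: raw slope of fluorescence over initial fluorescence between 10 and 20 s after thallium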
KCC2 secondary2 – confirmation of human KCC2 transport modulators | 23% of 3,700 active | normalized thallium flux at 10 µM | HEK293-KCC2, thallium flux FluoZin2 fluorescence; actives lie on both sides; F/F0 rise rate, 10–20 s post-thallium | shares compounds with Cl transport mod | AID 1715;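 active = thallium flux slope more than 3 SD above or below the plate's solvent-only control mean, mostly below; inconclusive = the two repeat wells disagreed; inactive = no significant shift from solvent-only controls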;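 also: raw slope with 0.1% DMSO as baseline and bumetanide as block control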
HEK counter1 – acts in parental HEK cells, KCC2 counter-screen; shares compounds with Cl transport mod; HEK293 parental cells, thallium flux FluoZin2, ouabain; baseline-ratio fluorescence slope, 10–20 s after thallium; thallium flux rate (normalised fluorescence) at 10 µM; 46% of 3,700 active; AID 1716;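 active = thallium flux rate significantly above the same plate's solvent-only control wells, beyond their mean plus 3 SD; inconclusive = the two replicate wells gave conflicting results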
KCC2 retest ouab – KCC2 (human) modulation, ouabain retest | HEK293-KCC2, thallium flux FluoZin2 fluorescence; bidirectional: low = inhibitor, high = activator | 48% of 3,700 active | raw Tl+ flux slope (below DMSO = inhibition, above = activation) at 10 µM | shares compounds with Cl transport mod;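 active = thallium flux slope beyond 3 SD from same-plate DMSO control mean in most replicates, usually higher, sometimes lower; inconclusive = repeat tests gave conflicting results; inactive = no significant difference from controls in most replicates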;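 also: slope of initial-normalized fluorescence between seconds 10 and 20 after thallium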
HEK293 Tl flux2 – acts in parental HEK cells, second KCC2 counter-screen | 33% of 3,700 active | HEK293 parental, thallium flux FluoZin-2 fluorescence slope | thallium flux slope at 10 µM | shares compounds with Cl transport mod | AID 1718;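 active = thallium flux slope above the same plate's solvent-control mean plus 3 SD in both duplicate wells; inconclusive = duplicate wells that disagreed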;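 also: run without ouabain in cells lacking the KCC2 cotransporter; slope of fluorescence scaled to its starting value between 10 and 20 s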
* = called active by the depositor; ? = inconclusive; . = not tested or not shown.

SMILES	Pf gamet viab	MT stabilize HCS	Cl transport mod	WT yeast gro inh	bCat nuc transl	KCC2 secondary	KCC2 bumet counter	KCC2 secondary2	HEK counter1	KCC2 retest ouab	HEK293 Tl flux2
CC(=O)Nc1sc2c(c1C#N)CCCCC2	9	2	6.1*	2	-3	0.0096	0.0073	0.03	0.0076	0.066	?
Cc1csc(NC(=O)CSc2nnc(-c3ccccc3)o2)n1	-19	2	-0.3	0	.	.	.	.	.	.	.
COc1ccc(NC(=O)c2cc(S(=O)(=O)NCC3COc4ccccc4O3)ccc2F)cc1 (stereo not given)	12	5	-2.7	19	-1	.	.	.	.	.	.
CCOC(=O)c1c(NC(=S)Nc2ccc(OC)cc2)sc2c1CCCCC2	.	2	4.7*	-12	0	0.011	0.011*	0.033	0.012*	0.023	0.012
O=C1CS/C(=N/N=C2CCCC2)N1	5	1	-0.002	0	.	.	.	.	.	.	.
CCC1CCCCN1C(=O)CSc1nnc(CNC(=O)c2cc(OC)c(OC)c(OC)c2)o1 (stereo not given)	.	1	6.7*	19	-8	0.0076	0.0046	0.032	0.0079	0.02	0.011
CCCCn1c(SCC(=O)Nc2ccc3c(c2)CCC3)nc2ccccc2c1=O	4	8	9*	-20	.	0.0061	0.014*	0.036	0.017*	?	0.02*
O=C(Nn1c(O)c(C=C2N=c3ccccc3=N2)sc1=S)c1ccccc1Cl	.	4	-4.4*	-9	1	0.017	0.0048	0.02*	0.0077	0.014	0.012
Cc1ccc(C2N(c3ccccc3)C(=S)N3CCCN23)cc1 (stereo not given)	-9	2	.	-8	-4	0.0083	0.0049	0.034	0.0037	0.02	0.011
C=CC1=C2C=C(C3CC3)N(CCCN(CC)CC)C=C2C(=O)C(C)(OC(=O)c2ccco2)C1=O (stereo not given)	11	.	.	.	.	.	.	.	.	.	.
S=c1[nH]nc(-c2ccc3ccccc3n2)n1-c1ccc(Cl)cc1	.	5	14*	12	-1	0.0069	0.032*	0.043*	0.029*	0.037*	0.026*
COc1ccc(NC(=S)NC(=O)c2csnn2)cc1	-1	2	138*	-2	0	0.089*	0.11*	0.12*	0.13*	0.12*	0.12*
O=C(CNC1CC1)Nc1cc(C(F)(F)F)ccc1Cl	24	.	-1.3	.	1	.	.	.	.	.	.
CSc1ccccc1C(=O)C1CCCN(S(=O)(=O)c2c(C)noc2C)C1 (stereo not given)	-3	3	-0.59	-14	0	.	.	.	.	.	.
Cc1ccccc1NC1=NC(=S)N(c2ccccc2)C12CCCCC2	.	3	57*	29	.	0.025*	0.16*	0.043*	0.078*	0.11*	0.022*
CS(=O)(=O)Cc1cc(N2CCCC2)nc(-c2ccccc2)n1	34	5	0.079	2	0	.	.	.	.	.	.
CCOc1cc(-c2noc(CCCC(N)=O)n2)cc(Br)c1OC	.	4	4.5*	5	0	0.0073	?	0.028	0.0074	0.019	0.01
Cc1ccc(C(=O)CSc2ncnc3sc4c(c23)CCCC4)cc1	.	0	5.3*	3	-1	0.014*	0.033*	0.032	0.026*	0.03*	?
Cc1cccc(NS(=O)(=O)c2cnc(Cl)c(Br)c2)n1	-2	3	1.8	-2	-1	.	.	.	.	.	.
Cc1sc2ncnc(SCC(=O)NC(C)(C)C)c2c1C	.	2	0.42	-10	2	.	.	.	.	.	.
C=CCn1c(CNC(=O)c2cccs2)nnc1SCC(=O)c1ccc(Br)cc1	-1	2	-5.1*	-29	.	0.0078	0.0051	0.031	0.0065	0.037*	0.01
Cc1ccc(-n2nc(C)c(NS(=O)(=O)c3ccccc3)c2C)cc1C	.	1	.	21	-1	.	.	.	.	.	.
O=C(Nc1ccc(Cl)c(Cl)c1)c1ccccc1	-10	.	.	.	.	.	.	.	.	.	.
Cc1ccc(-c2nc3ccc([N+](=O)[O-])cc3[nH]2)cc1	19	3	-0.66	16	-3	.	.	.	.	.	.
CC1Cc2ccccc2N1C(=O)/C=C/c1cccc(F)c1 (stereo not given)	-11	2	-4.4*	9	-1	0.0065	0.0051	0.023*	0.0071	0.015*	0.01
SMILES	Pf gamet viab	MT stabilize HCS	Cl transport mod	WT yeast gro inh	bCat nuc transl	KCC2 secondary	KCC2 bumet counter	KCC2 secondary2	HEK counter1	KCC2 retest ouab	HEK293 Tl flux2
O=C(NC(=S)Nc1ccccc1Cl)c1cncc(C#Cc2ccccc2)c1	-6	.	12*	.	0	0.01	0.015*	0.036	0.011*	0.03	?
CCOC(=O)c1c(N)sc2c1CCC(C)C2 (stereo not given)	-1	5	0.85	4	-2	.	.	.	.	.	.
Cc1ccc(C)c(NC(=S)NCc2ccccc2)c1	-50	.	.	.	.	.	.	.	.	.	.
O=C(NCCc1cn2ccccc2n1)c1cc(COc2c(F)cccc2F)on1	4	2	-4*	8	0	?	?	?	0.0079	0.016*	0.0097
O=C(O)CCCCCN1C(=O)C(O)=C(C(=O)/C=C/c2ccccc2)C1c1ccccc1[N+](=O)[O-] (stereo not given)	-14	2	0.65	-1	2	.	.	.	.	.	.
O=C(Nc1ccccc1)NC1CCCCNC1=O (stereo not given)	24	.	-0.16	.	-1	.	.	.	.	.	.
C=CCN1C(c2ccc(OCC)cc2)=CS/C1=C(\C#N)c1nnc2n1CCCCC2	.	4	-5.8*	10	0	0.013	0.0041	0.02*	0.0061*	0.011*	0.0083
COc1ccc(NC(=O)c2c3c(nc4ccccc24)CCC3)cc1S(=O)(=O)N1CCOCC1	.	2	-0.4	-1	4	.	.	.	.	.	.
O=c1c2cc(Br)ccc2nc(-c2ccc([N+](=O)[O-])cc2)n1O	16	1	72*	26	-2	0.05*	0.11*	0.058*	0.053*	0.069*	0.027*
CS(=O)(=O)C1=NSC2=NC(=O)/C(=C\c3cccn3-c3ccccc3Cl)C(=N)N21	1	3	-5.1*	8	0	0.0068	0.0048	0.023*	0.0053*	0.014*	?
NC(=S)N/N=C1\CCSc2ccc(Cl)cc21	1	.	-0.035	.	1	.	.	.	.	.	.
Cc1ccc(Nc2c([N+](=O)[O-])c(=O)oc3ccccc23)cc1C	-5	2	-2.8*	8	7	0.018	0.0042	0.03	?	0.014	0.009
